Experimental data as given in article PMC4784694 (Molecular cancer therapeutics, 2015).

Legend:
breast cancer cells = conditions: Supplemental Figure 3B; others and own data
MDA-MB-231 tumors [1] = type: in vivo, NSG mice; conditions: eribulin 0.1 mg/kg i.v.; POL5551 20 mg/kg s.c. b.i.d.; Figure 5A–C
MDA-MB-231 tumors [2] = assay: Eribulin dose ranging in mice bearing MDA-MB-231 tumors; type: in vivo
Summary of the method: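 Female NSG mice, 6–8 weeks old, were inoculated with 5×10⁵ MDA-MB-231 cells in Matrigel into the #9 mammary fat pad to form orthotopic tumours. Eribulin was diluted in saline and given i.v. once a week, at 0.1 mg/kg for primary fat-pad therapy. Vehicle controls received saline. Weight change is reported as mean and range.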

Structure (SMILES)	SDF-1 mediated migration of breast cancer cells (breast cancer cells)	Primary MFP tumor growth (MDA-MB-231 tumors [1])	Primary breast tumor reduction (MDA-MB-231 tumors [2]; eribulin 0.1 mg/kg single-agent, Supplemental Figure 5F)	Mice survival (MDA-MB-231 tumors [2]; eribulin dose ranging, Supplemental Figure 5D)	Treatment associated weight loss (MDA-MB-231 tumors [2]; high dose of eribulin (>0.5 mg/kg), Supplemental Figure 5E)
c1cc(CN2CCCNCCNCCCNCC2)ccc1CN1CCCNCCNCCCNCC1 [AMD3100]	can block SDF-1 mediated migration of breast cancer cells				
C=C1C[C@@H]2CC[C@@]34C[C@H]5O[C@H]6[C@@H](O3)[C@H]3O[C@H](CC[C@@H]3O[C@H]6[C@H]5O4)CC(=O)C[C@@H]3[C@@H](OC)[C@@H](C[C@H](O)CN)O[C@H]3C[C@H]3O[C@@H](CC[C@@H]1O2)C[C@@H](C)C3=C [eribulin, Eribulin]		decreased primary tumor growth rate	50%	prolonged mice survival in a dose-dependent manner	greater treatment associated weight loss
